Calls of active or inactive are those of the source. Bridge positions count the residues as written; N and C are the ends. Square brackets hold non-standard residues; d marks the D form. Peptide text beside a SMILES is read from it. * marks the point of attachment. X1 = OC[C@H]1O[C@@H](O[C@H]2[C@H](O)[C@@H](O)[C@H](*)O[C@@H]2CO)[C@H](O)[C@@H](O)[C@H]1O; βGlc = OC[C@H]1O[C@@H](*)[C@H](O)[C@@H](O)[C@@H]1O; Dap = NC[C@H](N)C(=O)O; Aib = CC(C)(N)C(=O)O
Tests used:
[1] = target: T1, Vasopressin V1b receptor (Homo sapiens, UniProt P47901); test: Activation of human 3X-HA N-tagged AVP1b expressed in CHO-K1 cells incubated for 10 mins by cell Western assay; assay type: cell-based
T1 sequence (P47901 whole entry): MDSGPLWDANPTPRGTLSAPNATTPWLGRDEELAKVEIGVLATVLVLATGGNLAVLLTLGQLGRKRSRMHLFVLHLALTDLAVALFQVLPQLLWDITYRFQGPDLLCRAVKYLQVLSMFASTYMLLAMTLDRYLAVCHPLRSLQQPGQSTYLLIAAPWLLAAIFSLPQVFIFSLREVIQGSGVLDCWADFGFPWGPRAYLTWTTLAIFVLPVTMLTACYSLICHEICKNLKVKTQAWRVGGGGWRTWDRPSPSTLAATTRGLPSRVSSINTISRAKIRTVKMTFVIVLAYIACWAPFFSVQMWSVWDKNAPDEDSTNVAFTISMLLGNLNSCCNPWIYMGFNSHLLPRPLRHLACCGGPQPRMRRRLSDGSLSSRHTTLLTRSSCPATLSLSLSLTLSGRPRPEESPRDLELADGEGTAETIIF
Procedure, shortened: (§1)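 In-cell Western read-out of ERK MAPK activation in CHO cells expressing the human receptor (OTR, AVP1a or AVP1b). Potency reported as mean ± SEM of N = 3 independent experiments.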

[2] = target: T2, Oxytocin receptor (Homo sapiens, UniProt P30559); test: Activation of human 3X-HA N-tagged OTR expressed in CHO-K1 cells incubated for 10 mins by cell Western assay; assay type: cell-based; procedure, shortened: as §1
T2 sequence (P30559 whole entry): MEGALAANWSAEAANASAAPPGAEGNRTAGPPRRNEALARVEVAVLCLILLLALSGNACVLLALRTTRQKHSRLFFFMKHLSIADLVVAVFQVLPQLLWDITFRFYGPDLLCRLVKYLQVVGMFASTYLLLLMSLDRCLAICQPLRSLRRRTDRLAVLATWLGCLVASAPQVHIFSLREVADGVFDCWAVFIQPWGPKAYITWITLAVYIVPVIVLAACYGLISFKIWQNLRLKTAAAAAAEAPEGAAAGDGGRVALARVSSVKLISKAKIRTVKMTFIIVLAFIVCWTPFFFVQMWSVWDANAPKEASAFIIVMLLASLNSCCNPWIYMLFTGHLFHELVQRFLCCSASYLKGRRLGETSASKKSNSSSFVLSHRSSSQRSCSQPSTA

[3] = target: Vasopressin V1a receptor (Homo sapiens, UniProt P37288); test: Activation of human 3X-HA N-tagged AVP1a expressed in CHO-K1 cells incubated for 10 mins by cell Western assay; assay type: cell-based; procedure, shortened: as §1
[4] = tested on: Mus musculus; test: Antinociceptive activity against CD-1 mouse assessed as pain relief at 10 mg/kg, iv measured after 2 hrs by tail flick test; assay type: functional, organism-based
Procedure, shortened: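 Male CD-1 mice dosed at 10 mg/kg by intravenous injection into the tail vein. Vehicle, oxytocin and morphine groups run alongside. Tail flick in 52 °C water with a 10 s cutoff. Mean ± SEM, N = 5 mice/group.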

Sequence of Vasopressin V1a receptor (P37288 whole entry): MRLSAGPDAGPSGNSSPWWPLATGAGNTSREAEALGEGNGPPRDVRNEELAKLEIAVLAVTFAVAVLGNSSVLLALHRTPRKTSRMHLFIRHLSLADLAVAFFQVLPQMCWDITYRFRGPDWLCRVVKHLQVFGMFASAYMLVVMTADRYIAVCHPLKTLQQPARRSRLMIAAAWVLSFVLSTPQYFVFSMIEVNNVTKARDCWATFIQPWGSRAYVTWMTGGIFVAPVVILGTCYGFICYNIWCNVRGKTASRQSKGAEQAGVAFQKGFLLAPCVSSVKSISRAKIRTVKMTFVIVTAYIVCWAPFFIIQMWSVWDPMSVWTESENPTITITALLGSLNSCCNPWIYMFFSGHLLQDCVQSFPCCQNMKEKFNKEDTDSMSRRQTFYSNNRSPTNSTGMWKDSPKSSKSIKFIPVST

CC[C@H](C)[C@@H]1NC(=O)[C@H](Cc2ccc(O)cc2)NC(=O)[C@@H](N)CC(=O)NC[C@@H](C(=O)N2CCC[C@H]2C(=O)NC(C)(C)C(=O)N[C@H](CO[C@@H]2O[C@H](CO)[C@@H](O)[C@H](O)[C@H]2O)C(N)=O)NC(=O)[C@H](CC(N)=O)NC(=O)[C@H](CCC(N)=O)NC1=O was tested, and the EC50 [1] was “Not Active”, the EC50 ([2]; cho-k1) was 0.28 nM and the EC50 [3] was “Not Active”.

For CC[C@H](C)[C@@H]1NC(=O)[C@H](Cc2ccc(O)cc2)NC(=O)[C@@H](N)CCC(=O)NC[C@@H](C(=O)N2CCC[C@H]2C(=O)NC(C)(C)C(=O)NCC(=O)N[C@@H](CO[C@@H]2O[C@H](CO)[C@@H](O)[C@H](O)[C@H]2O)C(N)=O)NC(=O)[C@H](CC(N)=O)NC(=O)[C@H](CCC(N)=O)NC1=O, the Activity [4] was “Active”, the EC50 [1] was “Not Active” and the EC50 [2] was 0.06 nM. The EC50 [3] was “Not Active”.

In the case of CC[C@H](C)[C@@H]1NC(=O)[C@H](Cc2ccc(O)cc2)NC(=O)[C@@H](N)CSSC[C@@H](C(=O)N2CCC[C@H]2C(=O)N[C@@H](CC(C)C)C(=O)NCC(N)=O)NC(=O)[C@H](CC(N)=O)NC(=O)[C@H](CCC(N)=O)NC1=O, the Activity [4] is reported as “inactive”.

For CN1CC[C@]23c4c5ccc(O)c4O[C@H]2[C@@H](O)C=C[C@H]3[C@H]1C5, the Activity [4] was “Active”.

With CC[C@H](C)[C@@H]1NC(=O)[C@H](Cc2ccc(O)cc2)NC(=O)[C@@H](N)CC(=O)NC[C@@H](C(=O)N2CCC[C@H]2C(=O)N[C@@H](CC(C)C)C(=O)NCC(N)=O)NC(=O)[C@H](CC(N)=O)NC(=O)[C@H](CCC(N)=O)NC1=O (H-DYIQN[Dap]PLG-NH2; lactam 1-6) the Activity [4] was “Active”, the EC50 [1] was “Not Active” and the EC50 [3] was “Not Active”.

CC[C@H](C)[C@@H]1NC(=O)[C@H](Cc2ccc(O)cc2)NC(=O)[C@@H](N)CC(=O)NC[C@@H](C(=O)N2CCC[C@H]2C(=O)N[C@@H](CC(C)C)C(=O)NCC(=O)N[C@@H](CO[C@@H]2O[C@H](CO)[C@@H](O[C@@H]3O[C@H](CO)[C@H](O)[C@H](O)[C@H]3O)[C@H](O)[C@H]2O)C(N)=O)NC(=O)[C@H](CC(N)=O)NC(=O)[C@H](CCC(N)=O)NC1=O (H-DYIQN[Dap]PLGS(X1)-NH2; lactam 1-6) was tested, and the EC50 [1] was “Not Active”, the EC50 [2] was 160 nM and the EC50 [3] was “Not Active”.

For CC[C@H](C)[C@@H]1NC(=O)[C@H](Cc2ccc(O)cc2)NC(=O)[C@@H](N)CC(=O)NC[C@@H](C(=O)N2CCC[C@H]2C(=O)N[C@@H](CC(C)C)C(=O)N[C@@H](CO[C@@H]2O[C@H](CO)[C@@H](O[C@@H]3O[C@H](CO)[C@H](O)[C@H](O)[C@H]3O)[C@H](O)[C@H]2O)C(N)=O)NC(=O)[C@H](CC(N)=O)NC(=O)[C@H](CCC(N)=O)NC1=O (H-DYIQN[Dap]PLS(X1)-NH2; lactam 1-6), the EC50 [1] was “Not Active”, the EC50 [2] was 0.54 nM and the EC50 [3] was “Not Active”.

CC[C@H](C)[C@@H]1NC(=O)[C@H](Cc2ccc(O)cc2)NC(=O)[C@@H](N)CCC(=O)NC[C@@H](C(=O)N2CCC[C@H]2C(=O)N[C@@H](CC(C)C)C(=O)NCC(N)=O)NC(=O)[C@H](CC(N)=O)NC(=O)[C@H](CCC(N)=O)NC1=O (H-EYIQN[Dap]PLG-NH2; lactam 1-6) was tested, and the EC50 [1] was “Not Active” and the EC50 [3] was “Not Active”.

CC[C@H](C)[C@@H]1NC(=O)[C@H](Cc2ccc(O)cc2)NC(=O)[C@@H](N)CCC(=O)NC[C@@H](C(=O)N2CCC[C@H]2C(=O)N[C@@H](CC(C)C)C(=O)N[C@@H](CO[C@@H]2O[C@H](CO)[C@@H](O)[C@H](O)[C@H]2O)C(N)=O)NC(=O)[C@H](CC(N)=O)NC(=O)[C@H](CCC(N)=O)NC1=O (H-EYIQN[Dap]PLS(βGlc)-NH2; lactam 1-6) was tested, and the EC50 [1] was “Not Active”, the EC50 [2] was 0.73 nM and the EC50 [3] was “Not Active”.

For CC[C@H](C)[C@@H]1NC(=O)[C@H](Cc2ccc(O)cc2)NC(=O)[C@@H](N)CCC(=O)NC[C@@H](C(=O)N2CCC[C@H]2C(=O)NC(C)(C)C(=O)N[C@@H](CO[C@@H]2O[C@H](CO)[C@@H](O)[C@H](O)[C@H]2O)C(N)=O)NC(=O)[C@H](CC(N)=O)NC(=O)[C@H](CCC(N)=O)NC1=O (H-EYIQN[Dap]P[Aib]S(βGlc)-NH2; lactam 1-6), the EC50 [1] was “Not Active”, the EC50 [2] was 220 nM and the EC50 [3] was “Not Active”.

From ChEMBL document CHEMBL5223184, “Structure-Based Design of Glycosylated Oxytocin Analogues with Improved Selectivity and Antinociceptive Activity” (ACS Med Chem Lett, 2023)
